Experimental findings from article PMC4059272 (Journal of Medicinal Chemistry, 2014) are described below.

One assay addresses T1, ERα (Homo sapiens, UniProt P03372).
T1 sequence (P03372 1-595): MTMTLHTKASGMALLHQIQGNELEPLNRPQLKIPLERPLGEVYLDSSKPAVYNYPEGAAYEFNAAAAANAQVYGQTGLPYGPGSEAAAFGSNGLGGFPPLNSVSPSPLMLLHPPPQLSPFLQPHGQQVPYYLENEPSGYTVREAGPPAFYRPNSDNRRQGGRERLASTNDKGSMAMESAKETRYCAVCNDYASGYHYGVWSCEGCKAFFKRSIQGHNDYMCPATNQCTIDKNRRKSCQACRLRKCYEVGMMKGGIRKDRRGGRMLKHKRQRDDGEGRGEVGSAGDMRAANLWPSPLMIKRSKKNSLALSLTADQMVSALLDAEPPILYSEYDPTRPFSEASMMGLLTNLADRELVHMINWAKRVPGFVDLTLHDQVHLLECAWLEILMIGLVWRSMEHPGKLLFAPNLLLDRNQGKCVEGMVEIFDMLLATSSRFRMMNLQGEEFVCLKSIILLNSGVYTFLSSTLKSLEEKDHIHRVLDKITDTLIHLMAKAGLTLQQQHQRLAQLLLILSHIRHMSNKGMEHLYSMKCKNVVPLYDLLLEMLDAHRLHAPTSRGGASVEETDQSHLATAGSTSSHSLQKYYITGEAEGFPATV
Put plainly: Immunoblotting of ERα protein levels in MCF-7:WS8 cells. The class given is cell-based. The conditions noted are these: for regulation of ERα protein levels: MCF-7:WS8, 24 h treatment.

A further assay has as its system prolactin gene (Prl). Put plainly: RT-PCR of prolactin. The class given is cell-based, rat. The conditions noted are these: GH3 cells, top concentration of 10^–6 M, with 1 nM E2.
For a further assay, the system named is pS2 gene. Put plainly: RT-PCR of estrogen-responsive gene pS2 in MCF-7:WS8 cells. The conditions noted are these: MCF-7:WS8, 48 h; E2 at 10^–10 M, other compounds at 10^–6 M. The class given is cell-based, human. The essentials: (§1)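 MCF-7:WS8 cells kept in phenol-red RPMI 1640 with 10% FBS, glutamine, nonessential amino acids and 6 ng/mL insulin at 37 °C, 5% CO2. Cells were estrogen-starved 3 days, seeded at 300 000 cells/well the day before, and treated 48 h. RNA was taken in Trizol and run as SYBR green real-time PCR with 36B4 as reference.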

Assay [1] relates to MCF-7:WS8 cells. Put plainly: DNA quantification growth assay, compounds alone. It is filed as cell-based, human. The conditions noted are these: for estrogenic properties on cell growth: MCF-7:WS8, compounds alone, concentration range 10^–12–10^–6 M.
In another assay the test system is GREB1 gene. Put plainly: RT-PCR of estrogen-responsive gene GREB1 in MCF-7:WS8 cells. It is filed as cell-based, human. As to conditions: MCF-7:WS8, 48 h; E2 at 10^–10 M, other compounds at 10^–6 M. The method in brief:
as §1

Assay [2] has as its system MCF-7:WS8 cells. Put plainly: DNA based growth assay, combination treatments with 10^–10 M E2. It is filed as cell-based, human. As to conditions: for inhibition of 10^–10 M E2-induced growth: MCF-7:WS8, at 10^–6 M.
In the next assay the test system is PgR gene. Put plainly: RT-PCR of estrogen-responsive gene PgR in MCF-7:WS8 cells. The class given is cell-based, human. The conditions noted are these: MCF-7:WS8, 48 h; E2 at 10^–10 M, other compounds at 10^–6 M. The essentials:
as §1

For the molecule `C[C@]12CC[C@@H]3c4ccc(O)cc4C[C@@H](CCCCCCCCC[S+]([O-])CCCC(F)(F)C(F)(F)F)[C@H]3[C@@H]1CC[C@@H]2O` (stereo partly drawn) [Fulvestrant], the “reduction (down-regulation) of ERα level by densitometry” value at ERα (MCF-7:WS8, 24 h, E2 at 1 nM) is “more than 90%”.
For the molecule `CCOc1ccc2c(c1)CCCC(c1ccccc1)=C2c1ccc(OCCN(C)C)cc1` [ZFR4OHT], the “inhibition of 1 nM E2-induced Prl gene up-regulation” value with prolactin gene (Prl) is listed as “completely inhibit”. In addition, in the assay with pS2 gene, the “effect on pS2 mRNA expression” value was “no significant effect”. In addition, the “estrogenic properties on cell growth” value with MCF-7:WS8 cells [1] is given as “no estrogenic properties”. Also, the “effect on GREB1 mRNA expression” value in the assay with GREB1 gene was “no significant effect”.
For the molecule `CCC(=C(c1ccc(O)cc1)c1ccc(OCCN(C)C)cc1)c1ccccc1` [4OHT, 4-hydroxytamoxifen], the “inhibition of 1 nM E2-induced Prl gene up-regulation” value in the assay with prolactin gene (Prl) is given as “completely inhibit”. For the same molecule, in the assay with pS2 gene, the “effect on pS2 mRNA expression” value is reported as “no significant effect”. The “inhibition of 10^–10 M E2-induced growth” value in the assay with MCF-7:WS8 cells [2] is “completely”. The “estrogenic properties on cell growth” value in the assay with MCF-7:WS8 cells [1] is “no estrogenic properties”. In addition, the “effect on GREB1 mRNA expression” value with GREB1 gene is listed as “no significant effect”.
As to `CN(C)CCOc1ccc2c(c1)CCCC(c1ccccc1)=C2c1ccc(O)cc1` [EFR4OHT], in the assay on pS2 gene, the “effect on pS2 mRNA expression” value is on record as “induce expression”. Also, the “effect on PgR mRNA expression” value in the assay with PgR gene is given as “induce expression”. The “effect on GREB1 mRNA expression” value with GREB1 gene is “induce expression”.
For the molecule `CCC(=C(c1ccc(O)cc1)c1ccc(O)cc1)c1ccccc1` [BPTPE], the “effect on pS2 mRNA expression” value with pS2 gene is reported as “partial estrogenic effect”. Besides, the “effect on PgR mRNA expression” value with PgR gene is listed as “partial estrogenic effect”. Besides, the “partial agonist growth level, % max of E2 curve” value in the assay on MCF-7:WS8 cells [1] (MCF-7:WS8, over the range 10^–12–10^–9 M) is reported as 50%. Further, the “effect on GREB1 mRNA expression” value in the assay with GREB1 gene is recorded as “partial estrogenic effect”. Moreover, the “regulation of ERα protein levels” value on ERα was “up-regulated the protein levels”.
Take `C[C@]12CC[C@@H]3c4ccc(O)cc4CC[C@H]3[C@@H]1CC[C@@H]2O` [E2, 17β-estradiol]: the “effect on pS2 mRNA expression” value with pS2 gene is recorded as “induced expression”. For the same molecule, the “effect on PgR mRNA expression” value in the assay on PgR gene is listed as “induced expression”. In the assay with GREB1 gene, the “effect on GREB1 mRNA expression” value is listed as “induced expression”.
Regarding `CNCCOc1ccc2c(c1)CCCC(c1ccccc1)=C2c1ccc(O)cc1` [EFREndox, 4-(3-(2-(Methylamino)ethoxy)-8-phenyl-6,7-dihydro-5H-benzocyclohepten-9-yl)phenol], in the assay with pS2 gene, the “effect on pS2 mRNA expression” value was “induce expression”. Moreover, in the assay on PgR gene, the “effect on PgR mRNA expression” value was “induce expression”. In addition, in the assay with MCF-7:WS8 cells [2] (MCF-7:WS8, 10^–6 M compound with 10^–10 M E2), the “inhibition of E2-stimulated cell growth at top concentration” value is “about 10%”. In addition, the “effect on GREB1 mRNA expression” value in the assay with GREB1 gene is reported as “induce expression”.
For the molecule `CC/C(=C(\c1ccc(O)cc1)c1ccc(OCCNC)cc1)c1ccccc1` [Endoxifen, 4-hydroxy-N-desmethyltamoxifen], the “inhibition of 10^–10 M E2-induced growth” value with MCF-7:WS8 cells [2] was “completely”. Moreover, the “estrogenic properties on cell growth” value in the assay with MCF-7:WS8 cells [1] is listed as “no estrogenic properties”. The “regulation of ERα protein levels” value on ERα was “up-regulation”.
For the molecule `CNCCOc1ccc(C2=C(c3ccccc3)CCCc3cc(O)ccc32)cc1` [ZFREndox, 9-(4-(2-(Methylamino)ethoxy)phenyl)-8-phenyl-6,7-dihydro-5H-benzocyclohepten-3-ol], the “inhibition of 1 nM E2-induced Prl gene up-regulation” value in the assay on prolactin gene (Prl) is reported as “completely inhibit”. The “effect on pS2 mRNA expression” value in the assay with pS2 gene is given as “no significant effect”. For the same molecule, the “estrogenic properties on cell growth” value in the assay on MCF-7:WS8 cells [1] is given as “no estrogenic properties”. The “effect on GREB1 mRNA expression” value in the assay with GREB1 gene is recorded as “no significant effect”.
Take `CCC(=C(c1ccc(O)cc1)c1ccc(O)cc1)c1ccc(O)cc1` [3OHTPE]: the “effect on pS2 mRNA expression” value with pS2 gene is given as “partial estrogenic effect”. The “effect on PgR mRNA expression” value in the assay with PgR gene is listed as “partial estrogenic effect”. For the same molecule, the “effect on GREB1 mRNA expression” value in the assay on GREB1 gene is reported as “partial estrogenic effect”. In addition, the “regulation of ERα protein levels” value on ERα is reported as “up-regulated the protein levels”.
